From PubChem BioAssay
Sampled rows, rich in hits. Any-hit rate of the full collection: about 2.4%.
HePTP inhibitor: inhibitors of human HePTP phosphatase; P35236; recombinant HePTP phosphatase activity, OD absorbance; inhibition, % at 20 µM; hit rate 0.64% among 110,000; AID 521; in the data active means inhibition above about 50%;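 further: plate controls were vehicle for no effect and reference inhibitor for full effect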
E coli RNAP: Escherichia coli RNA polymerase inhibition; P0A8V2; E. coli RNA polymerase, fluorescence transcription assay; inhibition, %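 (tested at 10 µM)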; hit rate 0.2% among 62,000; in the data active means inhibition above about 20%;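 further: 0% = enzyme without compound and 100% = no enzyme blank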
SF1 activator: activates the human nuclear receptor SF-1. activation, % at 10 µM. AID 522. hit rate 1.9% among 65,000. CHO-K1 Gal4-SF-1 LBD luciferase reporter; % increase over DMSO SF-1-specific signal. Q13285;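 active means activation above the mean activation of all tested compounds plus 3 SD, cut at about 50% in these data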
Target sequence (Q13285 whole entry, looked up, the tested form may be a part): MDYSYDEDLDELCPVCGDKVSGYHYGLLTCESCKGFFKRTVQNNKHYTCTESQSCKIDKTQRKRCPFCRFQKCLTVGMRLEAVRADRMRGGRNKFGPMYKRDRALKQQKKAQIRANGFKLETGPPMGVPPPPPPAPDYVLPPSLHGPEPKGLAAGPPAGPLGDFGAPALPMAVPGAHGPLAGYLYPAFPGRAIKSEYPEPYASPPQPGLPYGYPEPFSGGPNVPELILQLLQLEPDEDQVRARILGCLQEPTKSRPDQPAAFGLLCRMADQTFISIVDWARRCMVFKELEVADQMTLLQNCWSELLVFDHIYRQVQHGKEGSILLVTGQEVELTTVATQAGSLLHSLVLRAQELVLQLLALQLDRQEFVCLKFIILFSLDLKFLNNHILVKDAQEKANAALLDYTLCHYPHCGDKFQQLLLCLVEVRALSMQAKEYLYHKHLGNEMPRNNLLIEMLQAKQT
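Test system: transient Gal4-SF-1 LBD reporter, CHO-K1; Amount: 4,000 CHO-K1 cells per well; Doses: 10 µM only; Timing: compound exposure 20 h at 37 °C; Signal: luciferase light emission; Read-out basis: percent activation relative to DMSO median and mock-transfected background; Control set: DMSO negative control and −SF1 background wells; Replicates: one test per compound.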
MMP13 inh: MMP13 (human) collagenase inhibition | P45452 | MMP-13 fTHP FRET cleavage, Mca fluorescence | inhibition, % at 4 µM | hit rate 0.07% among 65,000;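 active means inhibition above the mean of compound-free control plate wells plus 3 SD, cut at about 14% in these data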;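 further: 0% = DMSO wells and 100% = wells with reference MMP-13 inhibitor after basal subtraction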
AP complement: alternative pathway complement inhibition, orthogonal assay; Human serum alternative complement pathway, LPS-coated ELISA, C3 deposition; tested in compound mixtures; inhibition, % at 5 µM; hit rate 0.08% among 62,000;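 active means inhibition above 30% in each of the two pooled mixtures holding the compound, so the lower value exceeds 30%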;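 further: 0% = serum in Mg-EGTA without compound and 100% = EDTA serum blank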
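Assay system: human serum alternative complement pathway, C3 deposition on LPS-coated wells; Dosing: 5 µM per compound in ten-compound mixtures; Detection: Anti-C3 ELISA, OD 450 nm; Buffer or medium: Mg2+-EGTA GVB++ buffer containing human serum at 1:15 dilution; Timing: 1 h at 37 °C; Replication: two different pools per compound.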
RORa activator: RORA (human) activation; P35398; CHO-K1 Gal4-RORA LBD luciferase reporter, luminescence; percent increase over mock-subtracted basal signal; activation, % at 10 µM; hit rate 1.5% among 65,000; AID 560;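 active means activation above the mean of all tested compounds plus 3 SD, cut at about 49% in these data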;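 further: 0% = DMSO-treated RORA cells and 100% = added signal equal to DMSO minus mock-transfected cells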
* = called active by the depositor; ! = not active in a repeat.

CCCCC(=O)Nc1cccc(-c2cn3ccsc3n2)c1 was read as HePTP inhibitor 0, E coli RNAP 0, SF1 activator 30, MMP13 inh 1, AP complement 10 and RORa activator 58*.
For Cc1ccc(/C(O)=C2/C(=O)C(=O)N(CCCCCC(=O)O)C2c2ccccc2)cc1 (configuration not stated) the results were HePTP inhibitor 4.
Screening CC(C)(C)C1=NN(C(=O)c2ccccc2)C(O)(C(F)(F)F)C1 (configuration not stated) returned HePTP inhibitor -14.
Cc1ccccc1C(=O)Nc1cccc(NC(=O)/C=C/c2ccc(-c3ccccc3[N+](=O)[O-])o2)c1 was read as HePTP inhibitor -2.
Screening COc1ccc2oc(C)c(C(C)=O)c2c1 returned HePTP inhibitor -5.
For COc1ccc(OC(C)C(=O)Nc2ccccc2Cl)cc1 (configuration not stated) the results were HePTP inhibitor 4.
Screening CC(C)N1CCc2c(sc3nc(SCc4ccc(Cl)cc4)n(-c4ccccc4)c(=O)c23)C1 returned HePTP inhibitor 7.
Screening COc1ccc(-n2cnc3c(sc4nccc(N(C)C)c43)c2=O)cc1 returned HePTP inhibitor 105*!, E coli RNAP 5, SF1 activator -5, MMP13 inh 5, AP complement 9 and RORa activator -15.
For OC(c1ccc(Br)cc1)C12CN3CN(CN(C3)C1)C2 (configuration not stated) the results were HePTP inhibitor 104*.
Screening CN(C)C(=O)CSc1nnc(C23CC4CC(CC(C4)C2)C3)o1 returned HePTP inhibitor 4, E coli RNAP 13, SF1 activator 88*, MMP13 inh -1, AP complement -7 and RORa activator 18.
Clc1ccccc1Cn1nnc(-c2cccs2)n1 was read as HePTP inhibitor 10, E coli RNAP 3, SF1 activator 51*, MMP13 inh -2, AP complement 8 and RORa activator 43.
Screening Cn1c(=O)c2c(nc(NCCCN3CCOCC3)n2Cc2ccc(Cl)cc2)n(C)c1=O returned HePTP inhibitor 2, E coli RNAP 8, SF1 activator -10, MMP13 inh -3, AP complement 15 and RORa activator -7.
`O=C1OCCC1Sc1nc2ccccc2s1` (configuration not stated) gave HePTP inhibitor 1, E coli RNAP 4, SF1 activator 3, MMP13 inh 2, AP complement 3 and RORa activator -19.
CC(=O)Nc1ccc(C(=O)OCCC(C)C)cc1 was read as HePTP inhibitor 10, E coli RNAP 68*, SF1 activator 27, MMP13 inh 2, AP complement 9 and RORa activator 51*.
For Cc1cc(C(=O)Nc2sc3c(c2C#N)CCC(C)C3)cs1 (configuration not stated) the results were HePTP inhibitor 7, SF1 activator 33, MMP13 inh -5, AP complement 16 and RORa activator 91*.
COc1ccc(Cl)cc1NC(=O)c1cc2nc(-c3ccccc3)cc(C)n2n1 was read as HePTP inhibitor 103*.
`O=C1c2ccccc2C(=O)c2c(O)c(Oc3ccccc3)cc(O)c21` gave HePTP inhibitor 0.
O=C1NC(=O)N(c2ccccc2)C(=O)/C1=C\c1ccc(Br)o1 was read as HePTP inhibitor 69*.
O=C(Nc1cccc(-c2cn3ccccc3n2)c1)c1ccccc1Cl was read as HePTP inhibitor -9.
CCOC(=O)c1c(-c2ccccc2)csc1NC(=O)c1sc2cc(F)ccc2c1Cl was read as HePTP inhibitor 4.
For CCOC(=O)C1CCCN(c2nc3ccccc3nc2C(C#N)C(=O)OCC)C1 (configuration not stated) the results were HePTP inhibitor -7, SF1 activator -10, MMP13 inh 14*, AP complement -2 and RORa activator -1.
For O=C(CN1C(=O)/C(=C/c2ccccc2)SC1=S)Nc1cccc(Br)c1 the results were HePTP inhibitor 6.
`Cc1ccc(OCc2nnc(NC(=O)Nc3ccc(Cl)cc3)s2)cc1C` gave HePTP inhibitor 6.
